# Screening results (PubChem)
# Pf Dd2 growth: inhibitors of Plasmodium falciparum Dd2 growth; P. falciparum Dd2 growth, SYBR Green, 72 h; hits give low values; activity change, % at 10 µM; 94,000 compounds, 2.3% hits; AID 1159554; in the data active means activity change below about -80%; inconclusive means no clear call, values can overlap the other calls
# IDH1 mut inh: blocks human IDH1 R132H reductase activity | AID 624101 | O75874 | 70,000 compounds, 0.18% hits | inhibition, % at 10 µM | diaphorase/resazurin fluorescence, 60 min; in the data active means inhibition above about 34%; inconclusive means no clear call, values can overlap the other calls; inactive means below about 11%;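 further: 0% = DMSO and 100% = no enzyme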
# Target sequence (O75874 whole entry R132H): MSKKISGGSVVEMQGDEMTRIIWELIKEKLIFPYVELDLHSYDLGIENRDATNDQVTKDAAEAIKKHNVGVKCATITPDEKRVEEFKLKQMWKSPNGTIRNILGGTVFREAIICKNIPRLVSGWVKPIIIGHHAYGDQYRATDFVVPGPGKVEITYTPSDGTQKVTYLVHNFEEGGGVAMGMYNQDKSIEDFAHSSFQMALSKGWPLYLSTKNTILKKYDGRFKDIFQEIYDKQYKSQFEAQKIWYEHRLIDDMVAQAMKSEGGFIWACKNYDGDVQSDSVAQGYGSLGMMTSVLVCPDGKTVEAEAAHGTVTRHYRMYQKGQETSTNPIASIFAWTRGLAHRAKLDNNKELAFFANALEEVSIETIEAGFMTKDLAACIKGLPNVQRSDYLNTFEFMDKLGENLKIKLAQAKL
# Tcruzi prolif: inhibitors of T. cruzi proliferation | T. cruzi beta-gal in NIH3T3, GalScreen luminescence, 90 h | inhibition, % at 8.34 µM | 77,000 compounds, 5.9% hits | AID 624255;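 active means mean inhibition above about 93%, with at least 55% of replicates each passing it, limit read from the data, passing the limit was not always enough; inconclusive means only one of those two conditions holds; inactive means neither condition holds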
# GASC1 inh: blocks human GASC-1 (KDM4C) demethylase activity; 96,000 compounds, 0.15% hits; inhibition, % at 12.5 µM; GST-KDM4C 2-372, H3K9me3 peptide, LANCE TR-FRET; AID 720574;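 active means mean replicate inhibition above about 25%, with at least 55% of replicates also reaching it, limit read from the data, passing the limit was not always enough; inconclusive means only one of those two conditions met; inactive means neither condition met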
#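 System: N-terminal GST-fused human GASC-1 (KDM4C) fragment, residues 2-372; amount: enzyme final amount 10 nM; incubation: reaction 30 min RT, detection step 1 h RT; medium: HEPES buffer, pH 7.5, plus ascorbate; technique: LANCE TR-FRET, Eu antibody, ULight-streptavidin, EDTA, ex 340 nm, em 618/671 nm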
# Active calls of the source: *; ? = inconclusive; · = not tested or not shown; ! = not active in a repeat. Most compounds without a hit are left out; they make up all but 5.9% or so of the library.
SMILES,Pf Dd2 growth,IDH1 mut inh,Tcruzi prolif,GASC1 inh
C[C@H]1CN([C@@H](C)CO)C(=O)c2c(c3ccccc3n2C)-c2ccccc2CO[C@H]1CN(C)S(=O)(=O)c1ccc([N+](=O)[O-])cc1,-89*,·,·,6
C[C@@H]1CCCCO[C@@H](CN(C)S(=O)(=O)c2cn(C)cn2)[C@H](C)CN([C@H](C)CO)C(=O)c2cc(NC(=O)Nc3ccc(C(F)(F)F)cc3)ccc2O1,-88*,0,31,-2
C[C@H]1CCCCO[C@@H](CN(C)C(=O)Nc2ccc3c(c2)OCO3)[C@@H](C)CN([C@@H](C)CO)C(=O)c2cc(NS(=O)(=O)c3ccc(F)cc3)ccc2O1,-14,·,46,3
COc1ccccc1C#Cc1ccc([C@@H]2[C@@H](C#N)N(C(=O)C3CCCC3)[C@H]2CO)cc1,-88*,·,·,-1
CNC(=O)CN(c1ccc(C23CC4CC(CC(C4)C2)C3)cc1)S(C)(=O)=O,·,1,·,·
C[C@@H]1CN([C@H](C)CO)C(=O)c2cc(NC(=O)Nc3ccc(F)cc3)ccc2O[C@@H](C)CCCCO[C@H]1CN(C)Cc1ccc(C(F)(F)F)cc1,-82*,·,94,-2
COc1ccc(C(=O)N2C[C@H]3[C@@H](c4ccccc42)[C@H](CO)N3C(=O)c2cccc(F)c2)cc1,-9,·,23,1
C[C@H]1CCCCO[C@@H](CN(C)Cc2ccc3c(c2)OCO3)[C@@H](C)CN([C@@H](C)CO)C(=O)c2cc(NC(=O)Nc3ccccc3)ccc2O1,-82*,·,94,1
C[C@H]1CN([C@@H](C)CO)C(=O)c2c(c3ccccc3n2C)-c2ccccc2CO[C@H]1CN(C)Cc1cccc(C(F)(F)F)c1,-75,·,·,-4
C[C@@H]1CN([C@H](C)CO)C(=O)c2cc(NC(=O)Cc3cn(C)c4ccccc34)ccc2O[C@@H]1CN(C)Cc1ccccc1,-13,0,20,-2
C[C@H](CO)N1C[C@H](C)[C@@H](CN(C)Cc2ccccc2)Oc2cc(C#Cc3ccccn3)ccc2S1(=O)=O,-12,0,106,-19
C[C@@H]1CN([C@@H](C)CO)S(=O)(=O)c2ccc(-c3cncnc3)cc2O[C@@H]1CN(C)Cc1ccccc1,0,0,62,3
C=CCN1C(=O)[C@]2(O[C@H](CCO)[C@@H]([Si](C)(C)c3ccc(OC)cc3)[C@@H]2C)c2cc(NC(=O)[C@H](C)O)ccc21,·,0,·,·
COc1ccc(C#Cc2cnc3c(c2)C(=O)N([C@@H](C)CO)C[C@H](C)[C@H](CN(C)C(=O)c2ccccc2F)O3)cc1,-82*,0,27,-1
CCC(=O)N1CC2(C1)[C@@H](c1ccc(-c3cccc(OC)c3)cc1)[C@@H](CO)N2C(C)=O,-90*,·,·,3
CN(C)c1ccc2c(c1)[C@@H]1C[C@@H](CC(=O)NCC3CC3)O[C@@H](CO)[C@@H]1O2,4,-12,54,32*
COc1ccc(S(=O)(=O)Nc2ccc3c(c2)C(=O)N([C@@H](C)CO)C[C@@H](C)[C@H](CN(C)C(=O)Nc2ccccc2)OCCCC[C@@H](C)O3)cc1,-44,·,111*,1
CCC(=O)Nc1ccc2c(c1)C(=O)N(C)[C@@H]1CC[C@@H](CC(=O)NC3Cc4ccccc4C3)O[C@@H]1CO2,-3,·,46,0
COCC(=O)N1CC2(C1)[C@H](c1ccccc1)[C@@H](CO)N2CCC(F)(F)F,5,·,·,19
OC[C@@H]1[C@@H](c2ccccc2)C2(CN(Cc3ccc4c(c3)OCO4)C2)N1Cc1ccccc1,-93*,·,·,13
C[C@H]1CN([C@@H](C)CO)C(=O)Cc2cc(NC(=O)c3ccncc3)ccc2O[C@@H]1CN(C)Cc1ccc(C(=O)Nc2ccccc2N)cc1,-86*,1,·,-1
Cc1ccc(S(=O)(=O)N(C)C[C@@H]2Oc3ccc(NC(=O)Cc4cn(C)c5ccccc45)cc3CC(=O)N([C@@H](C)CO)C[C@H]2C)cc1,-83*,1,48,-6
COCC(=O)N1C[C@@H](C)[C@@H](OC)CN(C)C(=O)c2cc(NC(=O)Nc3ccccc3)ccc2OC[C@@H]1C,-9,0,-18,-1
CC1(C)CC(=O)c2cc(OCC(=O)NCCN3CCOCC3)ccc2O1,·,0,·,·
C[C@@H]1CN([C@@H](C)CO)C(=O)Cc2cc(NC(=O)Cn3cnnn3)ccc2O[C@H]1CN(C)Cc1ccc(C(F)(F)F)cc1,-8,74*,66,?
SMILES,Pf Dd2 growth,IDH1 mut inh,Tcruzi prolif,GASC1 inh
CCCN(C)C[C@H]1Oc2ncc(C#Cc3ccccc3OC)cc2C(=O)N([C@H](C)CO)C[C@H]1C,-87*,0,·,-3
CC(=O)N1CCCCN2[C@@H](CO)[C@@H](c3ccc(C#Cc4ccccc4F)cc3)[C@@H]2C1,19,·,60,-1
C=C1CC[C@@H]2[C@](C)(CO)[C@H](O)CC[C@@]2(C)[C@@H]1C/C=C1/C(=O)OC[C@H]1O,·,0,·,·
C[C@@H]1CN([C@@H](C)CO)C(=O)c2cccc(NC(=O)CCCCCC(=O)Nc3ccccc3N)c2O[C@H]1CN(C)Cc1ccc2c(c1)OCO2,-88*,0,·,0
CCc1cc2c(SCC(N)=O)ncnc2s1,·,0,·,·
COc1ccc2c3c(n(C)c2c1)[C@@H](CO)N(C(=O)Nc1ccc(F)cc1)CC31CN(C(=O)CC2CC2)C1,3,·,·,·
CCOc1ccc(NC(=O)C2CC(=O)n3cnnc3N2)cc1 (configuration not stated),·,0,·,·
C[C@H](NC(=O)C[C@@H]1C[C@H]2c3cc(NC(=O)NC4CCCC4)ccc3O[C@H]2[C@@H](CO)O1)c1ccccc1,-25,0,23,-2
O=S(=O)(Nc1nccs1)c1ccc(NS(=O)(=O)c2cc(Cl)ccc2Cl)cc1,·,39*,·,·
COc1ccc(S(=O)(=O)N(C)C[C@H]2OCCCC[C@H](C)Oc3ccc(NC(=O)Nc4ccc(C(F)(F)F)cc4)cc3C(=O)N([C@H](C)CO)C[C@H]2C)cc1,?,3,47,1
CC(C)C#Cc1ccc2c(c1)O[C@@H](CN(C)C(=O)c1ccccc1)[C@@H](C)CN([C@H](C)CO)S2(=O)=O,-52,0,69,0
C[C@H](CO)N1C[C@H](C)[C@@H](CN(C)Cc2ccc(C(=O)O)cc2)Oc2ncc(C#CCN(C)C)cc2C1=O,5,-1,-21,3
O=S(=O)(c1ccc(-c2ccccc2)cc1)N1C[C@@H]2N[C@H](C1)C2c1ccc(-c2ccccc2)cc1 (some centres not stated),-87*!,·,·,0
COc1ccc(-c2ccccc2[C@H]2[C@@H](C#N)N(C(=O)C3CCCCC3)[C@H]2CO)cc1,-93*,·,·,0
C[C@H](CO)N1C[C@H](C)[C@@H](CN(C)S(=O)(=O)c2cccs2)Oc2ccc(NC(=O)Nc3ccc(F)cc3)cc2C1=O,-15,1,-49,-2
